Assay results published in ChEMBL document CHEMBL4359879, “Synthesis and evaluation of 2-carboxy indole derivatives as potent and selective anti-leukemic agents” (Eur J Med Chem, 2019).
pEC50: −log10 of the molar value. The source made the active and inactive calls. The calls are words filed in the database; no cut-off is given here.

Tests used:
HL-60 [1] = assay: Effect on human HL60 cells assessed as fold change in MEIOC gene expression at 1.085 uM incubated for 6 hrs by microarray-based method; format: functional
How it was run: (§1)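 HL60 cells were treated in triplicate with 1.085 µM or vehicle for 6 h. Total RNA was extracted with on-column DNase treatment and profiled on expression arrays.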

HL-60 [2] = assay: Effect on human HL60 cells assessed as fold change in ITPR3 gene expression at 1.085 uM incubated for 6 hrs by microarray-based method; format: functional; how it was run: as §1
Tubulin (Homo sapiens) = Tubulin (Homo sapiens) (UniProt P68371+Q9H4B7+P0DPH7+P68366+Q13509+Q71U36+P04350+Q3ZCM7+P07437+P68363+Q9BQE3+Q6PEY2+Q13885+Q9BVA1+Q9BUF5); assay: Induction of microtubule network depolymerization in human HeLa cells assessed as formation of condensed chromosomes at 500 nM incubated for 18 hrs by DAPI staining based fluorescence microscopic method; format: cell-based
How it was run: (§2)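 HeLa cells (100,000/mL) cultured overnight on glass-bottom dishes, then exposed to 500 nM or 1 μM, or DMSO, for 18 h. Permeabilized (0.5% Triton X-100) and fixed (3.7% formaldehyde). Stained overnight at 4 °C with anti-β-tubulin, then Alexa Fluor 647 secondary for 1 h at room temperature, and DAPI 1 μg/mL for 10 min. Examined by fluorescence microscopy.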

HL-60 [3] = assay: Effect on human HL60 cells assessed as fold change in RAB39B gene expression at 1.085 uM incubated for 6 hrs by microarray-based method; format: functional; how it was run: as §1
HL-60 [4] = assay: Effect on human HL60 cells assessed as fold change in PHF20L1 gene expression at 1.085 uM incubated for 6 hrs by microarray-based method; format: functional; how it was run: as §1
HL-60 [5] = assay: Effect on human HL60 cells assessed as fold change in FBXO25 gene expression at 1.085 uM incubated for 6 hrs by microarray-based method; format: functional; how it was run: as §1
HL-60 [6] = assay: Induction of differentiation in human HL60 cells assessed as increase in CD11b positive cells at EC50 to EC90 incubated for 24 hrs by 7-AAD staining-based flow cytometric analysis; format: functional, cell-based
How it was run: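 Vitamin D3 at 100 nM and ATRA at 2 μM served as positive controls. Stained with APC anti-CD11b and PE anti-CD14 for 30 min at 4 °C, then 7-AAD.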

HL-60 [7] = assay: Induction of cell cycle arrest in human HL60 cells assessed as accumulation of cells at S phase at EC50 incubated for 12 hrs by PI staining based flow cytometric analysis (reference value: 19.0%); format: functional
HL-60 [8] = assay: Effect on human HL60 cells assessed as fold change in CEP44 gene expression at 1.085 uM incubated for 6 hrs by microarray-based method; format: functional; how it was run: as §1
HL-60 [9] = assay: Effect on human HL60 cells assessed as fold change in TAS1R1 gene expression at 1.085 uM incubated for 6 hrs by microarray-based method; format: functional; how it was run: as §1
RS4-11 [10] = assay: Induction of apoptosis in human RS4:11 cells assessed as accumulation of cells at G2 phase at 300 nM incubated for 18 hrs in presence of PARP antibody by immunofluorescent staining based flow cytometric analysis relative to control; format: functional
How it was run: (§3)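 RS4;11 cells treated with 300 nM or DMSO vehicle for 18 h, then pulsed with 10 μM BrdU for 1 h. Harvested cells immunostained for BrdU/PI (cell cycle), γH2AX (DNA damage) and PARP (apoptosis). Multicolor flow cytometry gated G1, sub-G2-like, G2/M and sub-G0/G1 populations.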

HL-60 [11] = assay: Effect on human HL60 cells assessed as fold change in CELF2 gene expression at 1.085 uM incubated for 6 hrs by microarray-based method; format: functional; how it was run: as §1
HeLa = assay: Induction of cell cycle arrest in human HeLa cells assessed as formation of condensed chromosomes at 500 nM incubated for 18 hrs by DAPI staining based fluorescence microscopic method; format: functional; how it was run: as §2
HL-60 [12] = assay: Antiproliferative activity against human HL60 cells assessed as reduction in cell viability after 48 hrs by MTT assay; conditions: HL-60, 48 h
HL-60 [13] = assay: Effect on human HL60 cells assessed as fold change in TBCC gene expression at 1.085 uM incubated for 6 hrs by microarray-based method; format: functional; how it was run: as §1
HL-60 [14] = assay: Effect on human HL60 cells assessed as fold change in SLC8A2 gene expression at 1.085 uM incubated for 6 hrs by microarray-based method; format: functional; how it was run: as §1
HL-60 [15] = assay: Effect on human HL60 cells assessed as fold change in SPATA31A1 gene expression at 1.085 uM incubated for 6 hrs by microarray-based method; format: functional; how it was run: as §1
CCRF-CEM = assay: Antiproliferative activity against human CEM cells incubated for 48 hrs by MTT assay; format: functional, cell-based
How it was run: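 Cells grown in RPMI-1640 with 10% FBS, penicillin/streptomycin, 37 °C, 5% CO2. After 48 h of exposure to a dilution series, MTT was added (0.5 mg/ml final) for 4 h. Formazan was dissolved overnight in acidic SDS (10% SDS, 0.01 mol/L HCl) and absorbance read at 570 and 620 nm. Survival was expressed relative to controls, and EC50 was fitted from dose-response curves.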

RS4-11 [16] = assay: Effect on human RS4:11 cells assessed as increase in p53 protein expression at 300 nM incubated for 15 to 360 mins by Western blot analysis; format: functional, cell-based
How it was run: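 Leukemia cells (RS4;11, CEM, HL60) treated with 300 nM for 0, 15, 30, 60 and 360 min. Western blotting for β-tubulin and p53, with lamin B1 as loading control and chemiluminescent detection.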

HL-60 [17] = assay: Effect on human HL60 cells assessed as fold change in TIAL1 gene expression at 1.085 uM incubated for 6 hrs by microarray-based method; format: functional; how it was run: as §1
RS4-11 [18] = assay: Induction of apoptosis in human RS4:11 cells at 300 nM incubated for 18 hrs by Annexin V-FITC/propidium iodide staining-based flow cytometric analysis; format: functional, cell-based
How it was run: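 CEM, HL60 or RS4;11 cells (5×10^5) treated with 300 nM or vehicle for 18 h. Stained with FITC-Annexin V in binding buffer for 15 min at 37 °C, then PI (5 μg/mL) for 3 min. Analyzed by flow cytometry.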

RS4-11 [19] = assay: Induction of DNA damage in human RS4:11 cells assessed as accumulation of cells at sub G2 phase at 300 nM incubated for 18 hrs in presence of H2AX antibody by immunofluorescent staining based flow cytometric analysis relative to control; format: functional; how it was run: as §3
RS4-11 [20] = assay: Induction of cell cycle arrest in human RS4:11 cells assessed as increase in accumulation at G2/M phase at 300 nM incubated for 18 hrs by BrdU/propidium iodide staining based flow cytometric analysis; format: functional; how it was run: as §3
HL-60 [21] = assay: Effect on human HL60 cells assessed as fold change in ARL17A gene expression at 1.085 uM incubated for 6 hrs by microarray-based method; format: functional; how it was run: as §1
HL-60 [22] = assay: Induction of cell cycle arrest in human HL60 cells assessed as accumulation of cells at G0/G1 phase at EC50 incubated for 12 hrs by PI staining based flow cytometric analysis (reference value: 56.3%); format: functional
RS4-11 [23] = assay: Induction of apoptosis in human RS4:11 cells assessed as accumulation of cells at sub G2 phase at 300 nM incubated for 18 hrs in presence of PARP antibody by immunofluorescent staining based flow cytometric analysis relative to control; format: functional; how it was run: as §3

SMILES: COC(=O)c1[nH]c2cc(OC)ccc2c1-c1ccc(C(F)(F)F)cc1
- fold change (FC) (HL-60 [1]): -1.63
- fold change (FC) (HL-60 [2]): 1.57
- Activity (Tubulin (Homo sapiens)): Active
- fold change (FC) (HL-60 [3]): -1.53
- fold change (FC) (HL-60 [4]): 1.56
- fold change (FC) (HL-60 [5]): 1.71
- Activity (HL-60 [6]): Active
- Activity (HL-60 [7]): 19.1%
- fold change (FC) (HL-60 [8]): 1.76
- fold change (FC) (HL-60 [9]): -1.51
- Activity (RS4-11 [10]): 1.5%
- fold change (FC) (HL-60 [11]): 1.56
- Activity (HeLa): Active
- EC90 (HL-60 [12]): 1000 nM
- fold change (FC) (HL-60 [13]): -1.54
- fold change (FC) (HL-60 [14]): -1.53
- fold change (FC) (HL-60 [15]): -1.61
- pEC50 (CCRF-CEM): 6.70
- Activity (RS4-11 [16]): Active
- fold change (FC) (HL-60 [17]): 1.63
- Activity (RS4-11 [18]): Active
- Activity (RS4-11 [19]): 2.3%
- Activity (RS4-11 [20]): Active
- fold change (FC) (HL-60 [21]): -1.5
- Activity (HL-60 [22]): 20.8%
- Activity (RS4-11 [23]): 3.5%
